Source: PubChem (The Scripps Research Institute Molecular Screening Center)
PP1 inh: blocks human PP1-alpha phosphatase, a PP5 counter-screen; P62136; purified PP1alpha, OMFP fluorescence; inhibition, % at 6.7 µM; 0.9% of 320,000 active; AID 2235;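 active = inhibition above the mean inhibition of all tested compounds plus 3 SD, computed separately for each screening campaign, cut at about 15% in these data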
Target sequence (P62136 whole entry, looked up): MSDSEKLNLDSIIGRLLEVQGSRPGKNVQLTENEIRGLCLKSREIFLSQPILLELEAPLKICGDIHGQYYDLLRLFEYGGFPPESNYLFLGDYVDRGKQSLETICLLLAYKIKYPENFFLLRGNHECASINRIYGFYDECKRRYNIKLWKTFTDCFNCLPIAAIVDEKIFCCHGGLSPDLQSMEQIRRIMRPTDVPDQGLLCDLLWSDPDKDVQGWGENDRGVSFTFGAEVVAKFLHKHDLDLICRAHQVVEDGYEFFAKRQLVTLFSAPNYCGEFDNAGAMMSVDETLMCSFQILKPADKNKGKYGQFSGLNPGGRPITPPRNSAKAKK
EBNA-1 inhibitor: blocks EBNA-1 binding to DNA; EBNA-1 DNA binding, fluorescence polarization; 0.34% of 300,000 active; AID 1950; inhibition, % at 14.8 µM; in the data active = inhibition above about 28%
PP5 primary: blocks human protein phosphatase 5 activity | inhibition, % at 6.7 µM | 0.18% of 320,000 active | P53041 | AID 1987 | purified PP5c, OMFP substrate fluorescence;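 active = inhibition above the campaign's mean inhibition across all tested compounds plus 3 SD, cut at about 9.5% in these data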;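 note: 0% = DMSO only and 100% = 100 µM cantharidin control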
HCV core dimer: blocks dimerization of HCV core protein | TR-FRET GST/Flag-core106 dimerization, 1536-well | inhibition, % at 5 µM | 0.33% of 300,000 active;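 active = inhibition above the mean of all tested compounds plus 3 SD, set per screening campaign, cut at about 45% in these data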
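Material: Tagged HCV core106 pair (GST and Flag) | Amount: GST-core106 13.5 nM, Flag-core106 17 nM | Medium: KF-containing HEPES buffer, pH 7.45, DTT, CHAPS, BSA | Reagent: Eu donor and XL665 acceptor anti-tag antibodies | Schedule: 4 h at 22.5 °C | Technique: Time-resolved FRET, ex 340 nm, em 617 and 671 nm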
ZTA DNA inh: blocks Epstein-Barr virus ZTA, an EBNA-1 counter-screen; P03206; ZTA-DNA binding, fluorescence polarization; inhibition, % at 11 µM; 0.15% of 320,000 active; in the data active = inhibition above about 33%
Target sequence (P03206 whole entry, looked up): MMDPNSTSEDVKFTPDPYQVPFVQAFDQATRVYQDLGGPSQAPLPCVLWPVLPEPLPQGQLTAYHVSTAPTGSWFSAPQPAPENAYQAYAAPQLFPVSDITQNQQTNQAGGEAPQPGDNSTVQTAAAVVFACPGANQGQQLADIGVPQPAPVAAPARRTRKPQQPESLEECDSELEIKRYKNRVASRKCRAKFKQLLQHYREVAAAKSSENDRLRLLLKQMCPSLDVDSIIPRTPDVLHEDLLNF
PP1 confirm: confirmation of human PP1 phosphatase inhibitors; shares compounds with PP1 inh; purified PP1alpha, OMFP substrate fluorescence; inhibition, % at 6.7 µM; 52% of 1,900 active; AID 2358;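 active = mean PP1 inhibition above a set limit taken from the earlier primary screen, cut at about 15% in these data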
PP5 inh counter: PP5 phosphatase inhibition, counter-screen for PP1 inhibitors; purified PP5c, OMFP fluorescence; 4% of 1,900 active; inhibition, % at 6.7 µM; shares compounds with PP1 inh;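 active = mean PP5 inhibition over triplicate wells above about 9.5% taken from the earlier PP1 screen, limit read from the data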
* = called active by the depositor; . = no result shown. In the library only some 1.7% were active in any assay of this set; here they are far more common.

SMILES	PP1 inh	EBNA-1 inhibitor	PP5 primary	HCV core dimer	ZTA DNA inh	PP1 confirm	PP5 inh counter
CC(C)(C)c1ccc(C(=O)NC(=S)NCc2ccco2)cc1	-4.7	9.1	-2.4	-0.1	4.5	.	.
O=c1c([N+](=O)[O-])cccn1Cc1cccc(Cl)c1	-5.4	-12.0	-0.5	-2.6	-8.0	.	.
CCNC(=S)N/N=C/c1cccs1	37.5*	9.5	-1.6	-1.5	-1.5	-3.1	-4.7
Nc1nn2c(-c3ccccc3)cc(=O)[nH]c2c1N=Nc1ccc(O)cc1	28.2*	-5.2	2.8	-43.1	-19.6	20.2*	0.9
COc1ccc2[nH]c(=O)c(CN(CCO)S(=O)(=O)c3c(C)ccc4nsnc34)cc2c1	54.6*	1.5	2.2	-12.6	-8.7	-0.4	0.4
CCOc1ccc(Br)cc1/C=N/NC(=O)c1ccncc1	-3.7	0.2	-1.6	-1.0	7.0	.	.
Cc1ccc(NC(=O)c2ccc3nsnc3c2)c(C)c1	-1.8	-6.2	2.6	-0.9	16.2	.	.
Clc1cccc(Cl)c1CNc1ccc(N2CCCC2)cc1	18.7*	4.8	2.8	24.3	-20.6	0.8	1.5
Nc1ccc2nc(-c3cccc(-c4nc5ccc(N)cc5[nH]4)c3)[nH]c2c1	42.1*	-10.0	2.6	-31.0	-22.3	-2.5	4.3
CCCC(=O)NC(c1ccc(Cl)cc1Cl)c1ccc2cccnc2c1O (stereo not given)	26.2*	-2.8	2.2	3.4	-1.8	20.9*	-3.6
Cc1ccccc1Nc1c(-c2ccccn2)nc2ccccn12	34.3*	-0.8	3.3	-5.4	-13.4	12.4	2.3
O=C(/C=C/c1ccco1)Nc1nc(-c2ccccc2)cs1	1.9	8.8	-1.6	37.8	1.5	.	.
CN(CC(=O)Nc1ccc(Cl)c(C(F)(F)F)c1)C(=O)c1cccc(N2C(=O)CCC2=O)c1	-0.6	.	2.4	.	-12.8	.	.
O=C(NC(C(=O)N/N=C/c1cc([N+](=O)[O-])ccc1O)c1n[nH]c(=O)c2ccccc12)c1ccccc1 (stereo not given)	26.6*	-10.4	3.8	-0.3	20.6	17.9*	1.0
COc1ccccc1/C=C/C=N/n1c(-c2cc(-c3ccccc3)n[nH]2)n[nH]c1=S	21.7*	1.2	2.4	10.4	21.3	27.1*	3.1
O=C(c1cc(-c2ccco2)on1)N1CCN(C(c2ccccc2)c2ccccc2)CC1	19.4*	2.8	2.7	13.3	3.0	6.9	-1.1
CCOC(=O)c1c(CSC(=N)N)n(-c2ccc(C)cc2)c2cc(Br)c(OC(C)=O)cc12	20.4*	-1.4	0.1	0.9	-4.4	-2.6	-2.1
Cc1ccc(/C=C/C(=O)OCC(=O)NC(C)C)o1	-0.6	-3.4	3.0	-7.2	-11.4	.	.
Cc1ccccc1OCCOC(=O)c1cc(S(=O)(=O)N2CCCCC2)ccc1N1CCOCC1	-1.4	.	0.8	.	-3.4	.	.
CC[n+]1c(/C=C/N(C)c2ccccc2)n(-c2ccccc2)c2ccc(-c3nc4ccccc4s3)cc21	36.1*	15.1	1.5	-7.7	42.0*	7.7	0.2
Cc1ccc(-n2nc(C(=O)N3CCOCC3)cc2-c2ccc(Cl)cc2)cc1	2.6	-16.6	6.8	5.8	-24.7	.	.
COc1ccc([C@H]2CC(=O)C=C(c3cccc(NC(C)=O)c3)C2)cc1	11.4	.	3.6	.	-7.3	.	.
COc1cc(SC)ccc1C(=O)N1CCN(Cc2ccc3c(c2)OCO3)CC1	-4.5	7.5	1.9	9.9	4.4	.	.
O=C(CC(NC(=O)c1ccccc1Cl)c1ccccc1)NCCc1ccc(Cl)cc1 (stereo not given)	18.6*	6.6	-2.1	14.1	-9.5	6.4	-0.8
CCCOc1ccc(/C=N/Nc2ccccc2[N+](=O)[O-])c(O)c1	-1.4	-13.6	2.9	-6.4	-7.0	.	.
SMILES	PP1 inh	EBNA-1 inhibitor	PP5 primary	HCV core dimer	ZTA DNA inh	PP1 confirm	PP5 inh counter
C[C@H]1CC[C@H]2C(=O)N3[C@H](c4ccccc4Br)[C@@H](C)CC[C@H]3C(=O)N2[C@@H]1c1ccccc1Br	13.2	2.6	0.9	21.7	8.9	.	.
CCOc1ccc(N=C(NN)c2ccc3ccccc3n2)cc1	0.7	3.8	1.2	2.2	2.1	.	.
Nc1nc(-c2ccccn2)nc(N)c1Cc1ccc(Cl)cc1Cl	34.1*	-4.8	2.3	2.5	5.3	46.9*	4.6
Cc1cccc(NC(=O)CN2C(=O)N/C(=C/c3cc(C)n(-c4ccncc4)c3C)C2=O)c1	19.0*	8.4	0.4	-5.8	12.7	14.2	-1.6
CCOC(=O)c1ccc2c(c1)n(CC)c(/C=C/N(C)c1ccccc1)[n+]2CC	-0.2	1.7	0.2	5.1	17.9	.	.
CCN(CC)CCOC(=O)c1ccc(N/C=C(/C#N)c2nc(-c3ccc4c(c3)OCO4)cs2)cc1	64.6*	-14.5	0.1	3.1	16.2	38.7*	0.4
COC(=O)c1ccc(C23CC4(C2)[C@H](CN(Cc2cccnc2)[C@@H]4c2ccccc2)C3c2ccccc2)cc1 (stereo not given in full)	7.9	1.7	2.9	19.6	-1.9	.	.
O=C(COC(=O)Cc1n[nH]c(=O)c2ccccc12)Nc1ccc(Cl)cn1	1.6	.	1.1	.	-27.1	.	.
O=C(Nc1nc(-c2ccccc2)cs1)c1ccccc1NS(=O)(=O)c1ccc(F)cc1	21.0*	1.5	9.2	17.8	9.6	21.4*	12.7*
Cc1ccccc1NC(=S)NCC1CCN(C(C)c2ccccc2)C1 (stereo not given)	25.0*	8.0	-1.4	0.9	9.1	-17.1	-5.0
Cc1cc2oc(=O)cc(-c3cc4ccccc4o3)c2cc1O	23.8*	-1.8	-0.1	23.0	-6.5	21.4*	-0.7
COC(=O)c1sc(N)c(C(=O)OC)c1COC(=O)C1CC(=O)N(Cc2ccco2)C1 (stereo not given)	17.9*	13.1	2.0	2.4	-12.1	-2.8	-2.2
NC(=O)NC(=O)C(c1ccccc1)N1CCN(S(=O)(=O)Cc2ccccc2)CC1 (stereo not given)	-5.1	.	3.6	.	-2.2	.	.
CC(C)c1[nH]nc2c1C(c1ccco1)C(C#N)=C(N)O2 (stereo not given)	-4.5	-10.7	-0.8	1.7	-0.8	.	.
Cc1ccc(C(=O)OCC(=O)c2ccc(S(=O)(=O)N3CCCCC3)cc2)o1	66.1*	-16.4	1.8	9.5	-11.5	-0.1	-2.1
Cc1ccccc1C(=O)Nc1cccc(C(=O)N/N=C/c2cc(Cl)cc([N+](=O)[O-])c2O)c1	19.0*	15.4	1.6	-0.1	5.0	18.3*	-3.8
Cc1cccc2c1N(CCCOc1ccc(C(C)(C)C)cc1)C(=O)C2=O	14.4	4.9	2.6	3.2	7.8	.	.
CCC1Sc2ccc(S(=O)(=O)CCC(=O)Nc3cccc(Br)c3)cc2NC1=O (stereo not given)	0.1	3.0	-1.1	4.0	10.5	.	.
CC(=O)C1=C(O)C(=O)N(CCc2c[nH]c3ccccc23)C1c1ccc(C)cc1 (stereo not given)	25.7*	3.0	3.7	0.0	-5.5	23.1*	-3.5
